In brackets after ≈: the same amount, converted by molar mass.
Key:
Format in all cases: functional
Streptococcus pneumoniae [1] = test: Antimicrobial activity against Streptococcus pneumoniae clinical isolates by based on po dosed broth dilution method
How it was run: (§1)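 Isolates kept frozen at −70°C in duplicate and revived by hot-loop touching. MICs by the CLSI broth microdilution method active in the year of study, with S. pneumoniae ATCC 49619 as control. Categories assigned with CLSI M100-S19 breakpoints.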

Streptococcus pneumoniae [2] = test: Antimicrobial activity against Streptococcus pneumoniae clinical isolates assessed as susceptible isolates by based on po dosed broth dilution method; how it was run: as §1
Streptococcus pneumoniae [3] = test: Antimicrobial activity against Streptococcus pneumoniae clinical isolates assessed as resistant isolates by based on po dosed broth dilution method
How it was run: (§2)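 S. pneumoniae clinical isolates were kept frozen at −70°C in duplicate and recovered by hot-loop touching to avoid repeated freeze-thaw. MICs were measured by CLSI broth microdilution as in force in the study year, with S. pneumoniae ATCC 49619 as control strain. Susceptibility categories were interpreted using CLSI M100-S19 breakpoints.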

Streptococcus pneumoniae [4] = test: Antimicrobial activity against Streptococcus pneumoniae clinical isolates assessed as susceptible isolates by po dosed PK/PD technique
Streptococcus pneumoniae [5] = test: Antimicrobial activity against Streptococcus pneumoniae clinical isolates by based on parenterally dosed broth dilution method; how it was run: as §1
Streptococcus pneumoniae [6] = test: Antimicrobial activity against Streptococcus pneumoniae clinical isolates assessed as susceptible isolates by based on parenterally dosed broth dilution method; how it was run: as §1
Streptococcus pneumoniae [7] = test: Antimicrobial activity against Streptococcus pneumoniae clinical isolates assessed as resistant isolates by based on parenterally dosed broth dilution method in presence of beta-lactamase inhibitor clavulanic acid; how it was run: as §2
Streptococcus pneumoniae [8] = test: Antimicrobial activity against Streptococcus pneumoniae clinical isolates assessed as susceptible isolates by based on parenterally dosed PK/PD technique
Streptococcus pyogenes [9] = test: Antimicrobial activity against Streptococcus pyogenes clinical isolates by broth dilution method
Haemophilus influenzae [10] = test: Antimicrobial activity against Haemophilus influenzae clinical isolates by based on po dosed broth dilution method
How it was run: (§3)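 H. influenzae clinical isolates were stored at −70°C in duplicate and recovered by the hot-loop touching method without repeated thawing. MICs were determined by CLSI broth microdilution in Haemophilus test medium, following the method current in the study year. Each medium batch was checked for growth support with H. influenzae ATCC 10211. Controls were H. influenzae ATCC 49247 and ATCC 49766 and E. coli ATCC 35218. Categories were assigned per CLSI M100-S19.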

Haemophilus influenzae [11] = test: Antimicrobial activity against Haemophilus influenzae clinical isolates assessed as susceptible isolates by based on po dosed broth dilution method
How it was run: (§4)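 Clinical isolates stored in duplicate at −70°C and recovered by the hot-loop touching method. MICs by the CLSI broth microdilution method current in the study year, in Haemophilus test medium (HTM). Growth support of HTM checked with H. influenzae ATCC 10211. Controls were H. influenzae ATCC 49247 and ATCC 49766 and E. coli ATCC 35218. Susceptibility interpreted per CLSI M100-S19.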

Haemophilus influenzae [12] = test: Antimicrobial activity against Haemophilus influenzae clinical isolates assessed as resistant isolates by based on po dosed broth dilution method; how it was run: as §3
Haemophilus influenzae [13] = test: Antimicrobial activity against Haemophilus influenzae clinical isolates by based on po dosed PK/PD technique
Streptococcus pneumoniae [14] = test: Antimicrobial activity against Streptococcus pneumoniae clinical isolates by broth dilution method
Streptococcus pneumoniae [15] = test: Antimicrobial activity against Streptococcus pneumoniae clinical isolates assessed as susceptible isolates by broth dilution method; how it was run: as §1
Streptococcus pneumoniae [16] = test: Antimicrobial activity against Streptococcus pneumoniae clinical isolates assessed as resistant isolates by broth dilution method
Streptococcus pneumoniae [17] = test: Antimicrobial activity against Streptococcus pneumoniae clinical isolates assessed as susceptible isolates by PK/PD technique
Streptococcus pyogenes [18] = test: Antimicrobial activity against Streptococcus pyogenes clinical isolates assessed as susceptible isolates by broth dilution method
How it was run: (§5)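 S. pyogenes clinical isolates held at −70°C in duplicate and recovered by hot-loop touching. MICs by the CLSI broth microdilution method in force in the study year, interpreted per CLSI M100-S19.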

Streptococcus pyogenes [19] = test: Antimicrobial activity against Streptococcus pyogenes clinical isolates assessed as resistant isolates by broth dilution method
How it was run: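 S. pyogenes clinical isolates were held at −70°C in duplicate and revived by the hot-loop touching method. MICs were obtained by the CLSI broth microdilution procedure active in the year of study. Resistance was interpreted according to CLSI M100-S19.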

Haemophilus influenzae [20] = test: Antimicrobial activity against Haemophilus influenzae clinical isolates by broth dilution method
Haemophilus influenzae [21] = test: Antimicrobial activity against Haemophilus influenzae clinical isolates assessed as susceptible isolates by broth dilution method
Haemophilus influenzae [22] = test: Antimicrobial activity against Haemophilus influenzae clinical isolates assessed as resistant isolates by broth dilution method
Haemophilus influenzae [23] = test: Antimicrobial activity against Haemophilus influenzae clinical isolates assessed as susceptible isolates by PK/PD technique
Streptococcus pneumoniae [24] = test: Antimicrobial activity against Streptococcus pneumoniae clinical isolates by broth dilution method in presence of beta-lactamase inhibitor clavulanic acid; how it was run: as §1
Streptococcus pneumoniae [25] = test: Antimicrobial activity against Streptococcus pneumoniae clinical isolates assessed as susceptible isolates by broth dilution method in presence of beta-lactamase inhibitor clavulanic acid; how it was run: as §1
Streptococcus pneumoniae [26] = test: Antimicrobial activity against Streptococcus pneumoniae clinical isolates assessed as resistant isolates by broth dilution method in presence of beta-lactamase inhibitor clavulanic acid; how it was run: as §2
Streptococcus pneumoniae [27] = test: Antimicrobial activity against Streptococcus pneumoniae clinical isolates assessed as susceptible isolates by PK/PD technique in presence of beta-lactamase inhibitor clavulanic acid
Streptococcus pyogenes [28] = test: Antimicrobial activity against Streptococcus pyogenes clinical isolates by broth dilution method in presence of beta-lactamase inhibitor clavulanic acid; how it was run: as §5
Haemophilus influenzae [29] = test: Antimicrobial activity against Haemophilus influenzae clinical isolates by broth dilution method in presence of beta-lactamase inhibitor clavulanic acid; how it was run: as §4
Haemophilus influenzae [30] = test: Antimicrobial activity against Haemophilus influenzae clinical isolates assessed as susceptible isolates by broth dilution method in presence of beta-lactamase inhibitor clavulanic acid; how it was run: as §4
Haemophilus influenzae [31] = test: Antimicrobial activity against Haemophilus influenzae clinical isolates assessed as resistant isolates by broth dilution method in presence of beta-lactamase inhibitor clavulanic acid; how it was run: as §3
Haemophilus influenzae [32] = test: Antimicrobial activity against Haemophilus influenzae clinical isolates assessed as susceptible isolates by PK/PD technique in presence of beta-lactamase inhibitor clavulanic acid
Streptococcus pneumoniae [33] = test: Antimicrobial activity against Streptococcus pneumoniae clinical isolates assessed as susceptible isolates by PK/PD technique in presence of […] beta-lactamase inhibitor clavulanic acid
Haemophilus influenzae [34] = test: Antimicrobial activity against Haemophilus influenzae clinical isolates assessed as susceptible isolates by PK/PD technique in presence […] of beta-lactamase inhibitor clavulanic acid; parameters: scale not given: the % may be the effect or the level left

Row | Structure (SMILES) | MIC50 (Streptococcus pyogenes [9]) [µg/mL] | MIC90 (Streptococcus pyogenes [9]) [µg/mL] | MIC50 (Streptococcus pneumoniae [14]) [µg/mL] | MIC90 (Streptococcus pneumoniae [14]) [µg/mL] | Activity (Streptococcus pneumoniae [15]) [%] | Activity (Streptococcus pneumoniae [16]) [%] | Activity (Streptococcus pneumoniae [17]) [%] | Activity (Streptococcus pyogenes [18]) [%] | Activity (Streptococcus pyogenes [19]) [%] | MIC50 (Haemophilus influenzae [20]) [µg/mL] | MIC90 (Haemophilus influenzae [20]) [µg/mL] | Activity (Haemophilus influenzae [21]) [%] | Activity (Haemophilus influenzae [22]) [%] | Activity (Haemophilus influenzae [23]) [%] | other results
1 | CO/N=C(\C(=O)N[C@@H]1C(=O)N2C(C(=O)O)=C(COC(N)=O)CS[C@H]12)c1ccco1 [CEFUROXIME] | ≤ 0.015 | ≤ 0.015 | – | – | – | – | – | – | – | – | – | – | – | – | MIC50 (Streptococcus pneumoniae [1]): ≤ 0.015 µg/mL; MIC90 (Streptococcus pneumoniae [1]): 1 µg/mL (≈ 2.36 µM); Activity (Streptococcus pneumoniae [2]): 94.5%; Activity (Streptococcus pneumoniae [3]): 1.3%; Activity (Streptococcus pneumoniae [4]): 94.5%; MIC50 (Streptococcus pneumoniae [5]): ≤ 0.015 µg/mL; MIC90 (Streptococcus pneumoniae [5]): 1 µg/mL (≈ 2.36 µM); Activity (Streptococcus pneumoniae [6]): 83.8%; Activity (Streptococcus pneumoniae [7]): 5.5%; Activity (Streptococcus pneumoniae [8]): 99.3%; MIC50 (Haemophilus influenzae [10]): 0.5 µg/mL (≈ 1.18 µM); MIC90 (Haemophilus influenzae [10]): 1 µg/mL (≈ 2.36 µM); Activity (Haemophilus influenzae [11]): 99.3%; Activity (Haemophilus influenzae [12]): 0.1%; Activity (Haemophilus influenzae [13]): 91.4%
2 | CO/N=C(\C(=O)N[C@@H]1C(=O)N2C(C(=O)O)=C(COC(C)=O)CS[C@H]12)c1csc(N)n1 [CEFOTAXIME] | ≤ 0.015 | ≤ 0.015 | ≤ 0.015 | 0.25 (≈ 0.549 µM) | 99.6 | 0.2 | 99.6 | 100 | 0 | ≤ 0.015 | ≤ 0.015 | 99.9 | 0.1 | 99.9 | –
3 | C[C@H]1COc2c(N3CCN(C)CC3)c(F)cc3c(=O)c(C(=O)O)cn1c23.C[C@H]1COc2c(N3CCN(C)CC3)c(F)cc3c(=O)c(C(=O)O)cn1c23.O [LEVOFLOXACIN] | 0.125 | 0.25 | 0.125 | 0.25 | 97.6 | 0.5 | 97.7 | 100 | 0 | ≤ 0.015 | ≤ 0.015 | 99.9 | 0.1 | 99.9 | –
4 | N[C@@H](C(=O)N[C@@H]1C(=O)N2C(C(=O)O)=C(Cl)CS[C@H]12)c1ccccc1 [CEFACLOR ANHYDROUS] | 0.03 (≈ 0.0816 µM) | < 0.06 | 0.125 (≈ 0.34 µM) | 16 (≈ 43.5 µM) | 79.1 | 19 | 75.9 | – | – | 1 (≈ 2.72 µM) | 4 (≈ 10.9 µM) | 97.8 | 0 | 25.8 | –
5 | CC[C@H]1OC(=O)[C@H](C)[C@@H](O[C@H]2C[C@@](C)(OC)[C@@H](O)[C@H](C)O2)[C@H](C)[C@@H](O[C@@H]2O[C@H](C)C[C@H](N(C)C)[C@H]2O)[C@](C)(OC)C[C@@H](C)C(=O)[C@H](C)[C@@H](O)[C@]1(C)O [CLARITHROMYCIN] | ≤ 0.015 | 2 (≈ 2.67 µM) | ≤ 0.015 | ≥ 128 | 78.2 | 20.9 | 78.2 | 80.9 | 16.5 | 2 (≈ 2.67 µM) | 4 (≈ 5.35 µM) | 99.3 | 0 | 5.1 | –
6 | CC1(C)S[C@@H]2[C@H](NC(=O)Cc3ccccc3)C(=O)N2[C@H]1C(=O)O [PENICILLIN G] | ≤ 0.015 | ≤ 0.015 | – | – | – | – | – | 100 | 0 | – | – | – | – | – | MIC50 (Streptococcus pneumoniae [1]): ≤ 0.015 µg/mL; MIC90 (Streptococcus pneumoniae [1]): 0.5 µg/mL (≈ 1.5 µM); Activity (Streptococcus pneumoniae [2]): 77.1%; Activity (Streptococcus pneumoniae [3]): 0.9%; MIC50 (Streptococcus pneumoniae [5]): ≤ 0.015 µg/mL; MIC90 (Streptococcus pneumoniae [5]): 0.5 µg/mL (≈ 1.5 µM); Activity (Streptococcus pneumoniae [6]): 99.8%; Activity (Streptococcus pneumoniae [7]): 0%
7 | CC1(C)S[C@@H]2[C@H](NC(=O)[C@H](N)c3ccc(O)cc3)C(=O)N2[C@H]1C(=O)O [AMOXICILLIN] | – | – | – | – | – | – | – | – | – | – | – | – | – | – | MIC50 (Streptococcus pneumoniae [24]): ≤ 0.015 µg/mL; MIC90 (Streptococcus pneumoniae [24]): 1 µg/mL; Activity (Streptococcus pneumoniae [25]): 94.8%; Activity (Streptococcus pneumoniae [26]): 1.2%; Activity (Streptococcus pneumoniae [27]): 94.8%; MIC50 (Streptococcus pyogenes [28]): ≤ 0.015 µg/mL; MIC90 (Streptococcus pyogenes [28]): ≤ 0.015 µg/mL; MIC90 (Haemophilus influenzae [29]): 1 µg/mL; MIC50 (Haemophilus influenzae [29]; Haemophilus influenzae): 0.25 µg/mL; Activity (Haemophilus influenzae [30]): 99.7%; Activity (Haemophilus influenzae [31]): 0.3%; Activity (Haemophilus influenzae [32]): 97.5%; Activity (Streptococcus pneumoniae [33]): 98.8%; Activity (Haemophilus influenzae [34]): 99.7%
8 | CC[C@H]1OC(=O)[C@H](C)[C@@H](O[C@H]2C[C@@](C)(OC)[C@@H](O)[C@H](C)O2)[C@H](C)[C@@H](O[C@@H]2O[C@H](C)C[C@H](N(C)C)[C@H]2O)[C@](C)(O)C[C@@H](C)C(=O)[C@H](C)[C@@H](O)[C@]1(C)O [ERYTHROMYCIN] | ≤ 0.015 | 2 (≈ 2.73 µM) | ≤ 0.015 | ≥ 128 | 78.9 | 21.1 | 78.9 | 80.6 | 19 | 1 (≈ 1.36 µM) | 4 (≈ 5.45 µM) | – | – | 32.5 | –
9 | CC1(C)S[C@@H]2[C@H](NC(=O)[C@H](N)c3ccccc3)C(=O)N2[C@H]1C(=O)O [AMPICILLIN] | ≤ 0.015 | ≤ 0.015 | ≤ 0.015 | 2 (≈ 5.72 µM) | – | – | 93.4 | 100 | 0 | 0.12 (≈ 0.343 µM) | 4 (≈ 11.4 µM) | 83.9 | 13.3 | 86.7 | –
10 | CC[C@H]1OC(=O)[C@H](C)[C@@H](O[C@H]2C[C@@](C)(OC)[C@@H](O)[C@H](C)O2)[C@H](C)[C@@H](O[C@@H]2O[C@H](C)C[C@H](N(C)C)[C@H]2O)[C@](C)(O)C[C@@H](C)CN(C)[C@H](C)[C@@H](O)[C@]1(C)O [AZITHROMYCIN] | ≤ 0.015 | 2 (≈ 2.67 µM) | ≤ 0.015 | ≥ 128 | 77.6 | 20.8 | 74.3 | 81.1 | 11.6 | 0.25 (≈ 0.334 µM) | 1 (≈ 1.34 µM) | 100 | 0 | 23.8 | –

Source: ChEMBL document CHEMBL1275244, “Antimicrobial resistance among respiratory pathogens in Spain: latest data and changes over 11 years (1996-1997 to 2006-2007)” (2010)
